Assay outcomes: PubChem BioAssay, several laboratories
CHT PAM: human CHT allosteric activation. CHT-expressing cells, membrane potential dye, choline EC20; active compounds read high; LV-AA mutant CHT in HEK293 cells. Q9GZV3. AID 488977. actives 0.49% (n = 310,000). B-score at 10 µM;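 active = initial fluorescence not abnormally high and integrated response B-score, plate-corrected, over 3 SD above library mean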
Rad51 HR inh: Rad51 (human) homologous recombination inhibition; Q06609; hRad51 DNA strand exchange, fluorescence dequenching; inhibition, % at 10 µM; actives 0.085% (n = 200,000); AID 1385;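 active = inhibition above 40% at the single screening dose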;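 also: 0% = DMSO control wells and 100% = blanks with heterologous ssDNA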
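Read-out basis: percent inhibition relative to plate controls and blanks / Assay system: human Rad51 nucleoprotein filaments preassembled on unlabelled ssDNA / Timing: filaments 15 min 37 °C, then compound 30 min / Control set: per-plate controls and blanks / Technique: fluorescence dequenching at 485/520 nm / Compound: 10 µM final, single point / Also added: Fluorescein- and BHQ1-tagged 47-mer duplex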
Cl transport mod: modulates chloride dependent transport by human KCC2. KCC2 cells, thallium flux FluoZin-2 fluorescence. Q9H2X9. actives 2.2% (n = 190,000). B-score of Tl+ flux slope (higher = more flux/activation; lower = inhibition) at 10 µM;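 active = thallium flux slope and its plate-corrected score both differing from the plate sample mean at a set confidence after two filtering rounds, in either direction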;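 also: slope of fluorescence scaled to starting intensity during 10 to 20 s after thallium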
CHT block: inhibitors of human choline transporter CHT | Q9GZV3 | CHT-expressing cells, membrane potential dye, choline response; active compounds read low | B-score at 10 µM | actives 0.86% (n = 310,000) | AID 488975;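 active = B-score over 3 SD under the library average, and starting fluorescence ratio not unusually high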;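 also: choline stimulus applied at its EC90 after an EC20 pre-addition; B-score computed on integrated fluorescence ratio after choline addition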
KCC2 sec1: KCC2 (human) modulation, secondary assay; shares compounds with Cl transport mod; HEK293-KCC2, thallium flux, FluoZin2 fluorescence; active compounds read high; normalised thallium flux (F/F0 slope) at 10 µM; actives 15% (n = 3,700);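 active = thallium flux slope above the same plate's solvent-only control mean plus 3 SD; inconclusive = the two replicate wells disagree; inactive = no significant difference from solvent-only control wells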
KCC2 bumet counter: thallium flux persisting under bumetanide in KCC2 cells, counter-screen secondary assay; shares compounds with Cl transport mod; HEK293-KCC2 + bumetanide/ouabain, thallium flux FluoZin2; active compounds read high; normalized thallium flux at 10 µM; actives 49% (n = 3,700);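 active = thallium entry rate above the same plate's blocked-transporter control wells by more than 3 SD; inconclusive = the two repeat wells disagree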;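 also: raw slope of fluorescence over initial fluorescence between 10 and 20 s after thallium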
KCC2 secondary2: KCC2 (human) modulation, second secondary assay; HEK293-KCC2, thallium flux FluoZin2 fluorescence; actives lie on both sides; F/F0 rise rate, 10–20 s post-thallium; AID 1715; shares compounds with Cl transport mod; normalized thallium flux at 10 µM; actives 23% (n = 3,700);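 active = thallium flux slope more than 3 SD above or below the plate's solvent-only control mean, mostly below; inconclusive = the two repeat wells disagreed; inactive = no significant shift from solvent-only controls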;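 also: raw slope with 0.1% DMSO as baseline and bumetanide as block control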
HEK counter1: counter-screen for KCC2 modulators: effect in parental HEK293 cells. thallium flux FluoZin2, ouabain; baseline-ratio fluorescence slope, 10–20 s after thallium. shares compounds with Cl transport mod. thallium flux rate (normalised fluorescence) at 10 µM. actives 46% (n = 3,700). AID 1716;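 active = thallium flux rate significantly above the same plate's solvent-only control wells, beyond their mean plus 3 SD; inconclusive = the two replicate wells gave conflicting results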
KCC2 retest ouab: confirmation of human KCC2 modulators with ouabain | shares compounds with Cl transport mod | HEK293-KCC2, thallium flux FluoZin2 fluorescence; bidirectional: low = inhibitor, high = activator | raw Tl+ flux slope (below DMSO = inhibition, above = activation) at 10 µM | actives 48% (n = 3,700);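 active = thallium flux slope beyond 3 SD from same-plate DMSO control mean in most replicates, usually higher, sometimes lower; inconclusive = repeat tests gave conflicting results; inactive = no significant difference from controls in most replicates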;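 also: slope of initial-normalized fluorescence between seconds 10 and 20 after thallium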
HEK293 Tl flux2: parental HEK flux effect, counter-screen 2; shares compounds with Cl transport mod; HEK293 parental, thallium flux FluoZin-2 fluorescence slope; thallium flux slope at 10 µM; actives 33% (n = 3,700);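 active = thallium flux slope above the same plate's solvent-control mean plus 3 SD in both duplicate wells; inconclusive = duplicate wells that disagreed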;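 also: run without ouabain in cells lacking the KCC2 cotransporter; slope of fluorescence scaled to its starting value between 10 and 20 s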
* hit, by the source's call; i = inactive; u = inconclusive; x = no result given. This is a sample that favours compounds with a hit; in the whole collection about 2.6% have one here.

SMILES	CHT PAM	Rad51 HR inh	Cl transport mod	CHT block	KCC2 sec1	KCC2 bumet counter	KCC2 secondary2	HEK counter1	KCC2 retest ouab	HEK293 Tl flux2
Cc1cccc(NC(=O)CCC(=O)c2cccs2)n1	i	x	x	i	x	x	x	x	x	x
O=C(Cn1nc(-c2ccccc2)ccc1=O)NCc1ccc2c(c1)OCO2	i	-3	-3.3*	i	0.0051	u	0.025*	0.0077	u	0.011
N#CC1=C(S)N=C(N)C(c2nc(-c3ccccc3)cs2)C12CCCCC2 (stereo not drawn)	i	x	-3.9*	i	0.0094	0.006	0.022*	0.0069	0.016*	0.0097
Cc1nn(C)cc1CN(C)C(=O)c1cc(COc2ccc(F)cc2F)on1	i	2	x	i	x	x	x	x	x	x
O=C(O)c1cc(-c2cccc(Cl)c2)nc2nc(N3CCCCC3)sc12	i	7	-4.2*	i	0.009	0.0058	0.034	0.0075	0.017*	0.01
CCCc1sc(N/N=C/c2ccccn2)nc1-c1ccc(F)cc1	i	-7	x	i	x	x	x	x	x	x
O=C1/C(=C\c2ccco2)NC(=S)N1c1ccccc1	i	-7	15*	i	0.015*	0.033*	0.034	0.018*	u	0.013*
CCOC(=O)NC(=S)Nc1ccc(OC)cc1	i	-1	15*	i	0.0078	0.021*	0.035	0.016*	u	0.017*
Cc1c(C(=O)Nc2ccc3c(c2)OCCO3)sc2nc(-c3ccccc3)cn12	i	0	0.047	i	x	x	x	x	x	x
COc1ccc(CC(=O)NCc2cccc(CNC(=O)Cc3ccc(OC)c(OC)c3)c2)cc1OC	i	x	x	i	x	x	x	x	x	x
CC1(C)CC(=O)c2c(-c3cccnc3)n[nH]c2C1	i	-1	x	i	0.01	0.0056	0.034	0.0078	0.02	0.012
CCOC(=O)Cn1nnnc1C(C(C)C)N(Cc1cccs1)Cc1cc2cc(C)ccc2[nH]c1=O (stereo not drawn)	i	5	x	i	0.0062	0.0045	0.028	0.0075	0.019	0.011
CCCOc1cccc(-c2cc(C(=O)N/N=C/c3ccccn3)c3ccccc3n2)c1	i	x	x	i	x	x	x	x	x	x
O=C(Cc1cccs1)N1CCCC(c2nc3c(nnn3Cc3ccccc3Cl)c(=O)[nH]2)C1 (stereo not drawn)	i	1	-3.7*	i	0.0067	0.0055	0.031	0.0064	0.017*	0.011
COc1ccc(OCC(O)Cn2c(=N)n(CCN3CCCCC3)c3ccccc32)cc1 (stereo not drawn)	i	16	-0.47	i	x	x	x	x	x	x
COC(=O)C1Sc2[nH]c(=O)sc2C(c2ccc(Cl)cc2)C1C(=O)OC (stereo not drawn)	i	-2	x	i	x	x	x	x	x	x
Cc1cc(NC(=O)c2ccc(S(=O)(=O)N3CCCC3)cc2)nc2c1c(=O)oc1ccccc12	x	6	x	x	0.0092	0.007	0.03	0.0079	0.019	u
CN(C)CCN(Cc1ccccc1)C(=O)[C@H](Cc1ccccc1)N1C(=O)c2ccccc2C1=O	i	x	x	i	x	x	x	x	x	x
CCc1ccc(-c2ccc(C(=O)C(F)(F)F)[nH]2)cc1	i	0	x	i	x	x	x	x	x	x
Cc1cc(C(C)(C)C)nc2[nH]n(-c3ccccc3)c(=O)c12	i	-39	1.2	i	x	x	x	x	x	x
NC(=S)N=Nc1c(O)n(CCCl)c2ccc(Cl)cc12	i	-8	16*	i	0.0075	0.041*	u	0.036*	0.047*	0.024*
C/C(=N\NC(=S)NCc1ccccc1)c1ccccc1	i	-5	7.8*	i	0.01	0.043*	0.031	0.015*	0.07*	0.011
C=CCn1c(CCNC(=O)c2ccccc2F)nnc1SCC(=O)Nc1nc2ccccc2s1	i	x	x	i	0.016	0.0043	0.025*	0.0064	0.014	0.0086
CCc1cc(C(=O)N2CCCC(CNC(=O)c3ccc(-c4ccccc4)cc3)C2)no1 (stereo not drawn)	i	-22	x	i	0.0081	0.0066	0.028*	0.0064	0.014*	0.01
COCCNc1nc(-c2cc(C)c(C)cc2C)cs1	i	x	-0.3	i	x	x	x	x	x	x
SMILES	CHT PAM	Rad51 HR inh	Cl transport mod	CHT block	KCC2 sec1	KCC2 bumet counter	KCC2 secondary2	HEK counter1	KCC2 retest ouab	HEK293 Tl flux2
C/C(N)=C(/C#N)C(=O)CSc1nnc(SCc2ccc(Cl)cc2)s1	i	-7	x	i	0.007	0.0071	0.032	0.0041	u	0.012
COc1cc(C(=O)Nc2nnc(C)s2)c([N+](=O)[O-])cc1OC	i	15	0.66	i	x	x	x	x	x	x
CC(C)Sc1nnc([C@H](Cc2c[nH]c3ccccc23)NC(=O)OC(C)(C)C)o1	i	-7	-6.3*	i	0.0069	0.0051	0.028*	u	0.013*	0.011
CCNC(=S)Nc1ccccc1-c1ccccc1	i	3	0.21	i	x	x	x	x	x	x
Cc1cccc2c1-c1sc(C(=O)Nc3nccs3)cc1CO2	i	-1	-1.6	i	x	x	x	x	x	x
O=C1CCC(C(=O)N(CCO)Cc2ccccc2)CN1CC1CCCCC1 (stereo not drawn)	i	x	x	i	x	x	x	x	x	x
S=c1nc[nH]c2c1sc1nc(N3CCOCC3)c3c(c12)CCCC3	i	3	67*	i	0.0094*	0.089*	0.069*	0.082*	0.074*	0.062*
CCCN(CCC)CCCNC(=O)c1cn(CC)c2ccc(S(=O)(=O)N3CCOCC3)cc2c1=O	i	x	x	i	x	x	x	x	x	x
COC(=O)C1=C(C)N(C2CCCCC2)C(=O)C1	i	10	6.2*	i	0.007	0.0068	0.029	0.007	0.019	0.009
COc1ccc(NC(=O)CCNS(=O)(=O)c2ccc3[nH]c(=O)oc3c2)cc1Cl	i	x	x	i	x	x	x	x	x	x
C=CCNC(=S)NC(=O)c1csc([N+](=O)[O-])c1	i	-6	5.9*	i	0.0092	0.02*	0.03	0.0097*	u	0.0097
CCOC(=O)c1ccc(NC(=O)COC(=O)Cc2csc(-c3ccccc3)n2)cc1	i	-2	-4.9*	i	0.0061*	0.015*	u	0.011*	0.016*	0.011
Cc1cccc(NC(=S)NNC(=O)c2cc3c(s2)CCC(C)C3)c1C (stereo not drawn)	i	12	37*	i	0.0066	0.08*	0.061*	0.064*	0.062*	0.059*
